Assay results from ChEMBL document CHEMBL1145205, “Synthesis and biological evaluation of 1,2,4-triazinylphenylalkylthiazolecarboxylic acid esters as cytokine-inhibiting antedrugs with strong bronchodilating effects in an animal model of asthma” (J Med Chem, 2005).

What was measured:
PBL [1] = assay: Percent inhibition of interleukin-5 production in human whole blood assay after 10e-6 M treatment; format: functional
PBL [2] = assay: Percent inhibition of interleukin-5 production in human whole blood assay after 10e-7 M treatment; format: functional
[3] = Percent conversion of compound in human liver fraction after 60 min of administration; format: ADME, tissue-based; details: read-out: Conversion
In short: (§1)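 Test compound at 10^-6 M incubated at 37 °C in phosphate buffered saline with human liver S9 (10 µg protein/ml) or human lung S9 (50 µg protein/ml); samples taken at 0, 15 and 60 min; parent compound quantified by LC-MS/MS using MRM transition of parent to daughter ion; percent converted after 60 min.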

[4] = Percent conversion of compound in human lung S9 fraction after 60 min of administration; format: ADME; details: read-out: Conversion; in short: as §1

SMILES | metabolised at 1 h [3] | metabolised at 1 h [4] | Inhibition (PBL [1]) | Inhibition (PBL [2])
CC(C)(c1nc(-c2ccccc2)c(C(=O)OCCO)s1)c1c(Cl)cc(-n2ncc(=O)[nH]c2=O)cc1Cl | 1% | 0% | 93% | 66%
CC(C)(c1nc(-c2ccccc2)c(C(=O)OCC2CC2)s1)c1c(Cl)cc(-n2ncc(=O)[nH]c2=O)cc1Cl | 87% | 27% | 92% | 56%
CCCCOC(=O)c1sc(C(C)(C)c2c(Cl)cc(-n3ncc(=O)[nH]c3=O)cc2Cl)nc1-c1ccccc1 | 86% | 18% | 88% | 51%
CC#CCOC(=O)c1sc(C(C)(C)c2c(Cl)cc(-n3ncc(=O)[nH]c3=O)cc2Cl)nc1-c1ccccc1 | 1% | 3% | 100% | 96%
CC(C)(c1nc(-c2ccccc2)c(C(=O)OCCc2ccccc2)s1)c1c(Cl)cc(-n2ncc(=O)[nH]c2=O)cc1Cl | 94% | 24% | 88% | 62%
CC(=O)COC(=O)c1sc(C(C)(C)c2c(Cl)cc(-n3ncc(=O)[nH]c3=O)cc2Cl)nc1-c1ccccc1 | 64% | 19% | 85% | 57%
CCCOC(=O)c1sc(C(C)(C)c2c(Cl)cc(-n3ncc(=O)[nH]c3=O)cc2Cl)nc1-c1ccccc1 | 68% | 23% | 96% | 69%
CC(C)(c1nc(-c2ccccc2)c(C(=O)OCCOc2ccccc2)s1)c1c(Cl)cc(-n2ncc(=O)[nH]c2=O)cc1Cl | 73% | 21% | 83% | 70%
CCCCCOC(=O)c1sc(C(C)(C)c2c(Cl)cc(-n3ncc(=O)[nH]c3=O)cc2Cl)nc1-c1ccccc1 | 72% | 32% | 91% | 54%
CC(C)(c1nc(-c2ccccc2)c(C(=O)OCCCO)s1)c1c(Cl)cc(-n2ncc(=O)[nH]c2=O)cc1Cl | 76% | 8% | 83% | 58%
CC(C)=CCOC(=O)c1sc(C(C)(C)c2c(Cl)cc(-n3ncc(=O)[nH]c3=O)cc2Cl)nc1-c1ccccc1 | 65% | 6% | 73% | 55%
CC(C)(c1nc(-c2ccccc2)c(C(=O)OCC(F)(F)F)s1)c1c(Cl)cc(-n2ncc(=O)[nH]c2=O)cc1Cl | 38% | 36% | 92% | 75%
C=CCOC(=O)c1sc(C(C)(C)c2c(Cl)cc(-n3ncc(=O)[nH]c3=O)cc2Cl)nc1-c1ccccc1 | 68% | 23% | 96% | 69%

Now from value to compound, other results behind:

metabolised at 1 h [3] | metabolised at 1 h [4] | SMILES | Inhibition (PBL [1]) | Inhibition (PBL [2])
10% | 1% | CC(C)OC(=O)c1sc(C(C)(C)c2c(Cl)cc(-n3ncc(=O)[nH]c3=O)cc2Cl)nc1-c1ccccc1 | 94% | 85%
0% | 0% | CC(C)(c1nc(-c2ccccc2)c(C(=O)O)s1)c1c(Cl)cc(-n2ncc(=O)[nH]c2=O)cc1Cl | 0% | 0%
29% | 17% | CCOC(=O)c1sc(C(C)(C)c2c(Cl)cc(-n3ncc(=O)[nH]c3=O)cc2Cl)nc1-c1ccccc1 | 94% | 67%
49% | 47% | COC(=O)c1sc(C(C)(C)c2c(Cl)cc(-n3ncc(=O)[nH]c3=O)cc2Cl)nc1-c1ccccc1 | 93% | 84%
55% | 20% | C#CCOC(=O)c1sc(C(C)(C)c2c(Cl)cc(-n3ncc(=O)[nH]c3=O)cc2Cl)nc1-c1ccccc1 | 90% | 87%
80% | 27% | CC(C)COC(=O)c1sc(C(C)(C)c2c(Cl)cc(-n3ncc(=O)[nH]c3=O)cc2Cl)nc1-c1ccccc1 | 90% | 56%
61% | 34% | CC(C)(c1nc(-c2ccccc2)c(C(=O)OCC#N)s1)c1c(Cl)cc(-n2ncc(=O)[nH]c2=O)cc1Cl | 91% | 74%
7% | 0% | CC(C)(C)OC(=O)c1sc(C(C)(C)c2c(Cl)cc(-n3ncc(=O)[nH]c3=O)cc2Cl)nc1-c1ccccc1 | 89% | 79%
